“And” between values parts separate entries of the source, which are not always exact repeats. Equal values may be shown once.
Experiments:
Rattus norvegicus [1] = assay: In vivo inhibition of polyol accumulation in the sciatic nerve of galactosemic rats, activity is measured as polyol contents; type: functional, organism-based
In short: (§1)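 Male Wistar rats (SIC, 4 weeks old), three per group, had free access to water and a 20% galactose diet containing the compound for 6 days. Galactose-only and standard-diet groups served as controls. Rats were bled under ether anesthesia on day 7. Sciatic nerve polyol was measured by a modified Dvornik assay. % inhibition = (galactose control − treated)/(galactose control − normal) × 100. Student's t-test was used.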

Rattus norvegicus [2] = assay: In vivo inhibition of polyol accumulation in the sciatic nerve of galactosemic rats, activity is expressed as percent inhibition of poloyl accumulation.; type: functional; design: concentration or dose not given beside the values; in short: as §1
Rattus norvegicus [3] = assay: Compound was evaluated in vivo for […] at a dose of 90 mg/kg per day.; type: functional, organism-based
Rattus norvegicus [4] = assay: Compound was evaluated in vivo for […] at a dose of 15 mg/kg per day.; type: functional, organism-based; conditions: Sciatic nerve; in short: as §1
Rattus norvegicus [5] = assay: Compound was evaluated in vivo for 50% inhibition of enzymatic activity of partially purified AR from male rabbit sciatic nerve at a dose of 90 mg/kg per day.; type: functional, organism-based; in short: as §1
Rattus norvegicus [6] = assay: Compound was evaluated in vivo for percent inhibition of polyol accumulation at a dose of 3 mg/kg per day.; type: functional
In short: (§2)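 Galactosemic male Wistar rats (4 weeks old, n = 3) received the compound in a 20% galactose diet for 6 days and were killed on day 7. Sciatic nerve or lens polyol was measured by a modified Dvornik assay. Mean % inhibition = (galactose control − treated)/(galactose control − normal control) × 100.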

Rattus norvegicus [7] = assay: Compound was evaluated in vivo for inhibition of polyol accumulation in rat at a dose of 15 mg/kg per day.
Rattus norvegicus [8] = assay: Compound was evaluated in vivo for polyol content in lens of galactosemic rats at a dose of 3 mg/kg per day.
Rattus norvegicus [9] = assay: Compound was evaluated in vivo for 50% inhibition of polyol accumulation in rat sciatic nerve at a dose of 3 mg/kg per day.
Rattus norvegicus [10] = assay: Compound was evaluated in vivo for percent inhibition of polyol accumulation at a dose of 15 mg/kg per day; type: functional; in short: as §2

| Compound | polyol content (Rattus norvegicus [1]) [µmol/g] | Inhibition (Rattus norvegicus [2]) [%] | also measured |
| --- | --- | --- | --- |
| CN1C(=O)Nc2ccc(F)cc2[C@@]12NC(=O)NC2=O | 6.6 | 61 | – |
| CN1C(=O)Nc2ccc(F)cc2[C@]12NC(=O)NC2=O | 12.1 | 15.5 | – |
| CN1C(=O)Nc2ccc(Cl)cc2[C@@]12NC(=O)NC2=O | 3.4 | 100 | polyol content (Rattus norvegicus [3]): 42.4 µmol/g; polyol content (Rattus norvegicus [4]): 4.8 µmol/g; polyol content (Rattus norvegicus [5]): 2.8 µmol/g; Inhibition (Rattus norvegicus [6]): 23.4% and 0%; polyol content (Rattus norvegicus [7]): 59.2 µmol/g; polyol content (Rattus norvegicus [8]): 58.9 µmol/g; polyol content (Rattus norvegicus [9]): 7.5 µmol/g |
| COc1cc2c(cc1Cl)C1(NC(=O)NC1=O)N(C)C(=O)N2 (stereo not drawn) | 8.3 | 24.6 | – |
| CC(C)CN1C(=O)N(C)C2(NC(=O)NC2=O)c2ccccc21 (stereo not drawn) | 8.1 | 27.7 | – |
| CN1C(=O)Nc2c(cc(F)c(F)c2F)C12NC(=O)NC2=O (stereo not drawn) | 9.5 | 29.9 | – |
| NN1C(=O)Nc2ccccc2C12NC(=O)NC2=O (stereo not drawn) | 11.3 | 12.2 | – |
| CN1C(=O)Nc2ccccc2C12NC(=O)NC2=O (stereo not drawn) | 8.8 | 32.5 | – |
| CN1C(=O)Nc2c(N)cc(Cl)cc2C12NC(=O)NC2=O (stereo not drawn) | 7 | 44.6 | – |
| CN1C(=O)N(C)C2(NC(=O)NC2=O)c2ccccc21 (stereo not drawn) | 9.2 | 28.4 | – |
| CN1C(=O)Nc2ccc(OC(=O)c3ccccc3)cc2C12NC(=O)NC2=O (stereo not drawn) | 10.5 | 12.3 | – |
| CN1C(=O)Nc2c(Cl)cc(Cl)cc2C12NC(=O)NC2=O (stereo not drawn) | 5.8 | 63.1 | – |
| CN1C(=O)Nc2ccc(Cl)cc2[C@]12NC(=O)NC2=O | 10.7 | 26.3 | – |
| COc1ccc2c(c1)NC(=O)N(C)C21NC(=O)NC1=O (stereo not drawn) | 9.8 | 21 | – |
| Cc1ccc2c(c1)C1(NC(=O)NC1=O)N(C)C(=O)N2 (stereo not drawn) | 9 | 30.9 | – |
| O=C1NC(=O)C2(N1)NC(=O)Nc1ccccc12 (stereo not drawn) | 10.7 | 15.1 | – |
| Cc1cccc2c1C1(NC(=O)NC1=O)N(C)C(=O)N2 (stereo not drawn) | 9.2 | 27.5 | – |
| CCN1C(=O)Nc2ccccc2C12NC(=O)NC2=O (stereo not drawn) | 9.6 | 19.5 | – |
| CN1C(=O)Nc2ccc(F)cc2C12NC(=O)NC2=O (stereo not drawn) | 6.7 | 58.7 | – |
| CN1C(=O)Nc2cc([N+](=O)[O-])ccc2C12NC(=O)NC2=O (stereo not drawn) | 10.3 | 11.5 | – |
| Cc1ccc2c(c1)NC(=O)N(C)C21NC(=O)NC1=O (stereo not drawn) | 8.4 | 37.5 | – |

| Compound | polyol content (Rattus norvegicus [1]) [µmol/g] | Inhibition (Rattus norvegicus [2]) [%] | also measured |
| --- | --- | --- | --- |
| CN1C(=O)Nc2ccc(Cl)cc2C12NC(=O)NC2=O (stereo not drawn) | 6.7 | 68 | – |
| CN1C(=O)Nc2c([N+](=O)[O-])cc(Cl)cc2C12NC(=O)NC2=O (stereo not drawn) | 8 | 29.2 | – |
| CN1C(=O)Nc2cccc(Cl)c2C12NC(=O)NC2=O (stereo not drawn) | 11.9 | 17.5 | – |
| CN1C(=O)Nc2cc(Cl)ccc2C12NC(=O)NC2=O (stereo not drawn) | 11.4 | 22.3 | – |
| CN1C(=O)Nc2c(F)cccc2C12NC(=O)NC2=O (stereo not drawn) | 9.5 | 29.9 | – |
| CN1C(=O)Nc2ccc(OC(=O)/C=C/c3ccccc3)cc2C12NC(=O)NC2=O (stereo not drawn) | 10.4 | 29.3 | – |
| CN1C(=O)Nc2ccc(Br)cc2C12NC(=O)NC2=O (stereo not drawn) | 5.6 | 74.7 | – |
| CN1C(=O)Nc2c([N+](=O)[O-])cc([N+](=O)[O-])cc2C12NC(=O)NC2=O (stereo not drawn) | 10.1 | 14.1 | – |
| CN1C(=O)Nc2ccccc2[C@@]12NC(=O)NC2=O | 8.4 | 39 | – |
| CCOC(=O)c1ccc2c(c1)C1(NC(=O)NC1=O)N(C)C(=O)N2 (stereo not drawn) | 11.1 | 22.2 | – |
| CN1C(=O)Nc2cc(Cl)c(Cl)cc2C12NC(=O)NC2=O (stereo not drawn) | 7.5 | 52.9 | – |
| Cc1cc2c(cc1Cl)C1(NC(=O)NC1=O)N(C)C(=O)N2 (stereo not drawn) | 6.8 | 58 | – |
| CN1C(=O)Nc2cc(Cl)c([N+](=O)[O-])cc2C12NC(=O)NC2=O (stereo not drawn) | 10.6 | 7.7 | – |
| CN1C(=O)Nc2ccc([N+](=O)[O-])cc2C12NC(=O)NC2=O (stereo not drawn) | 12.1 | 15.5 | – |
| CN1C(=O)Nc2cc(N3CCOCC3)c([N+](=O)[O-])cc2C12NC(=O)NC2=O (stereo not drawn) | 10.4 | 10.3 | – |
| CN1C(=O)Nc2cc3c(cc2C12NC(=O)NC2=O)OCO3 (stereo not drawn) | 9.2 | 28.4 | – |
| COc1c(Cl)cc2c(c1Cl)NC(=O)N(C)C21NC(=O)NC1=O (stereo not drawn) | 8.4 | 37.5 | – |
| CN1C(=O)Nc2ccc([N+](=O)[O-])c(Cl)c2C12NC(=O)NC2=O (stereo not drawn) | 11.5 | 0 | – |
| COc1ccc2c(c1)C1(NC(=O)NC1=O)N(C)C(=O)N2 (stereo not drawn) | 10.4 | 13.6 | – |
| O=C1NC(=O)[C@@]2(CCOc3ccc(F)cc32)N1 [SORBINIL] | – | – | inhibition in vivo at 15 mg/kg/day (Rattus norvegicus [10]): 90.2% |

Source: ChEMBL document CHEMBL1126066, “Biological activities and quantitative structure-activity relationships of spiro[imidazolidine-4,4'(1'H)-quinazoline]-2,2',5(3'H)-triones as aldose reductase inhibitors” (J Med Chem, 1992)
